Sampled rows, rich in hits. Any-hit rate of the full collection: about 3.3%.
NFkB transloc inh = blocks IL-1B driven NFkB nuclear translocation in HUVEC cells; inhibition, % at 2 µM; hit rate 0.43% among 94,000; HUVEC IL-1B NFkB p65 nuclear translocation imaging;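 active = inhibition above about 30% together with a positive call from visual inspection of the well image, limit read from the data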;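 note: nuclear over cytoplasmic p65 intensity ratio measured by imaging; 0% = IL-1B stimulated DMSO wells and 100% = unstimulated DMSO wells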
Measles CPE = protection of cells from measles virus | Measles virus-infected cells, CPE protection, absorbance | hit rate 1.5% among 140,000 | protection (pct of control), % at 4 µM; in the data active = protection mostly above about 24%, no sharp cut-off; inactive = mostly below about 26%
NFkB transloc pot = enhances IL-1B driven NFkB nuclear translocation. HUVEC IL-1B NFkB p65 nuclear translocation imaging. hit rate 0.3% among 94,000. activation, % at 2 µM;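 active = activation above 40%, about the mean plus 3 SD, also judged a hit on visual image review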;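 note: percent activation is computed from the nuclear over cytoplasmic p65 intensity ratio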
FAK inh = FAK (human) kinase inhibition | Q05397 | biochemical FAK kinase activity assay | inhibition, %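 (tested at 7 µM)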 | hit rate 0.84% among 97,000; in the data active = inhibition above about 19%;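 note: 0% = DMSO and 100% = reference compound high control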
IL1B cytotox = toxic to HUVEC cells under IL-1B stimulation; hit rate 0.41% among 94,000; AID 845; cell count reduction, % at 2 µM; HUVEC cell count loss, Hoechst imaging, IL-1B stimulated;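 active = cell count reduction more than 3 SD above the screen-wide mean, cut at about 70% in these data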;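 note: normalized per plate to untreated control cells as the no-loss baseline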
HIV Rev-RRE inh = HIV Rev-RRE protein-RNA interaction inhibition; hit rate 0.79% among 97,000; Rev peptide-RRE RNA binding, FRET; inhibition, % at 8 µM; AID 704; P05866;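 active = inhibition above the screen-wide mean plus 3 SD, cut at about 35% in these data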;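 note: 0% = median DMSO wells and 100% = median Neomycin B control wells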
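Test system: labelled RRE RNA duplex and labelled Rev peptide. Times: 5 min compound–RNA preincubation, then 15 min with peptide, 25 °C. Doses: single-dose 8 µM. Measured by: FRET, excitation 480 nm, emission 540 nm donor and 671 nm acceptor. Measure: % inhibition of FRET ratio versus controls.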
* hit, by the source's call; / = no result shown.

SMILES	NFkB transloc inh	Measles CPE	NFkB transloc pot	FAK inh	IL1B cytotox	HIV Rev-RRE inh
O=C(CSc1nc2ccccc2[nH]1)Nc1ccc2c(c1)OCCO2	-33	10	33	2	-11	5
Cc1cc(N(CCO)CCO)ccc1C(c1ccc(N(CCO)CCO)cc1C)c1ccccc1Cl	/	6	/	/	/	/
COCc1[nH]nc2c1C(c1ccccc1Cl)C(C#N)=C(N)O2 (stereo not given)	12	4	-12	-1	88*	8
CCCCCCCCC(=O)NC(NC(=S)N1CCOCC1)C(Cl)(Cl)Cl (stereo not given)	-41	15	41*	0	-37	-1
CN(C)c1ccc(/C=C2\CCCCC2=O)cc1	/	9	/	/	/	/
O=C1CC(C(=O)Nc2ccc(Br)cc2)C2(CCCC2)O1 (stereo not given)	25	4	-25	13	82*	5
Cc1nn(C)cc1/C=C/C(=O)c1ccc(O)cc1	/	9	/	/	/	/
Clc1ccc(Cn2c(-c3cccnc3Cl)nc3ccccc32)cc1	-1	33*	1	1	-32	15
Cc1ccc(NC2=NC3(CCCCC3)N=C(N)N2)c(C)c1	97*	8	-97	-1	41	-13
CN(c1ccccc1C(=O)Nc1ccc(S(=O)(=O)N2CCCCC2)cc1)S(C)(=O)=O	99*	25	-99	-1	94*	2
CCn1nc(NC(=O)c2ccccn2)c2cc3cccc(C)c3nc21	-51	5	51*	-1	-14	11
COc1ccc(S(=O)(=O)N2CCOC2CNC(=O)C(=O)NCCc2c[nH]c3ccccc23)cc1C (stereo not given)	/	5	/	/	/	/
CSc1nc(N(C)NC(=O)c2ccc(Cl)cc2)c2ccccc2n1	34*	17	-34	0	36	2
COc1ccc(/C=N/NC(=O)CCSc2nc3ccccc3s2)cc1	/	8	/	/	/	/
COC(=O)C1=C(C)NC(C)=C(C(=O)OC)C1c1ccc(OC(=O)c2oc3ccccc3c2C)c(OC)c1	/	13	/	/	/	/
COCc1[nH]nc2c1C(c1ccccc1OC)C(C#N)=C(N)O2 (stereo not given)	/	3	/	/	/	/
CCn1c(SCc2nc(-c3ccccc3)no2)nc2ccccc21	5	11	-5	2	12	8
CCOc1ccc(/C=N/n2c(SC)nnc2-c2ccccc2)cc1OCC	2	11	-2	3	0	6
O=C(NCc1ccccc1)C(c1ccco1)N(C(=O)c1cnccn1)c1ccc(F)cc1 (stereo not given)	15	12	-15	0	-13	3
O=C(O)CCCC(=O)Nc1cccc(C(F)(F)F)c1	/	22	/	/	/	/
Cc1cc(NC(=O)CN2C(=O)CC(c3ccco3)Sc3ccccc32)no1 (stereo not given)	/	42*	/	/	/	/
CCOC(=O)CSc1nc2cc(OC)ccc2cc1C#N	11	2	-11	1	-16	9
Cc1noc(C)c1COC(=O)Cc1ccc(Cl)cc1	-2	48*	2	-1	-14	9
CCOC(=O)c1[nH]c2cc3c(cc2c1NC(=O)CN1CCC(C)CC1)OCO3	98*	10	-98	-7	86*	0
CCCC(=O)N1CCc2cc(OC)c(OC)cc2C1c1cc2cc3c(cc2[nH]c1=O)OCO3 (stereo not given)	3	/	-3	-2	-2	3
SMILES	NFkB transloc inh	Measles CPE	NFkB transloc pot	FAK inh	IL1B cytotox	HIV Rev-RRE inh
CCOC(=O)c1[nH]c2cc(OC)c(OC)cc2c1NC(=O)C(C)N1CCN(Cc2ccccc2)CC1 (stereo not given)	32*	15	-32	1	-3	6
Cc1cccc(Nc2nc(NCCCN3CCOCC3)nc(N)c2[N+](=O)[O-])c1	/	11	/	/	/	/
O=C1CCCN1CCCn1cnc2c([nH]c3ccc(F)cc32)c1=O	8	23	-8	-1	-1	9
Clc1ccc(-c2nnc(SCc3ccon3)o2)c(Cl)c1	4	27	-4	-2	70*	5
CC1(C)CC(=O)c2cnc(NC(=O)CSc3nc4ccccc4o3)nc2C1	8	17*	-8	-2	4	2
Cn1cc([N+](=O)[O-])c(C(=O)Nc2nc(-c3ccc(Cl)cc3)cs2)n1	77*	15	-77	-3	-10	2
S=c1[nH]nc(-c2ccncc2)n1Cc1ccccc1	-3	2	3	-6	-10	4
CN1CCc2nc3ccc(Cl)cc3c(-c3ccccc3Cl)c2C1	/	28	/	/	/	/
Cc1nnc(SCc2ccccc2)n1N	/	6	/	/	/	/
CSCCOC(=O)C1=C(C)Nc2ccc(C)cc2S1	58*	4	-58	1	-7	1
CCCCC(=O)Nc1ccc(C(=O)Nc2ccc(S(=O)(=O)Nc3ccc(C)cc3)cc2)cc1	/	4	/	/	/	/
N#Cc1cc2c(nc1Cl)CCCC2	/	14	/	/	/	/
O=C1CC(c2cc([N+](=O)[O-])ccc2Cl)c2c(ccc3ccccc23)N1 (stereo not given)	/	2	/	/	/	/
CC[n+]1c(-c2ccc(C)cc2)csc1Nc1c(C)n(C)n(-c2ccccc2)c1=O	/	30*	/	/	/	/
Cc1ccc(C(=O)N2CCN(C3c4cccc5cccc(c45)C3NS(=O)(=O)c3ccccc3)CC2)cc1 (stereo not given)	8	55*	-8	-8	-10	3
Cc1ccc(-n2c(O)c(C=NC3CCS(=O)(=O)C3)c3ccccc3c2=O)cc1C (stereo not given)	-43	6	43*	0	39	3
Cc1ccc(-c2nnn(CC(=O)N(CC3CCCO3)C(C(=O)NCC3CCCO3)c3ccc(F)cc3)n2)o1 (stereo not given)	-7	42*	7	-2	30	6
CCOc1cc(-c2ccc(N)c(OCC)c2)ccc1N	13	16	-13	0	1	84*
COc1cc2c(cc1OC)C(c1cc3cc(OC)c(OC)cc3[nH]c1=O)N(C(=O)C1CC1)CC2 (stereo not given)	-45	2	45*	1	-8	10
Cn1c(SCC(=O)N2CCc3ccccc32)nnc1-c1ccc(S(=O)(=O)N2CCCC2)cc1	/	3	/	/	/	/
COc1ccc(CCNC(=O)c2cc(-c3ccc(Cl)c(Cl)c3)oc2C)cc1	/	5	/	/	/	/
CCCCNS(=O)(=O)c1ccc(OC)c(C)c1	1	4	-1	1	-12	-1
CCc1nnc(NS(=O)(=O)c2ccc(NC(=S)NC(=O)/C=C/c3ccccc3)cc2)s1	/	63*	/	/	/	/
CCOC(=O)N/N=C(\C)c1ccc(OC(F)F)cc1OC(F)F	/	14	/	/	/	/
COc1ccc(OC)c(NC(=O)COC(=O)CN(C)S(=O)(=O)c2ccc(C)cc2)c1	/	4	/	/	/	/
SMILES	NFkB transloc inh	Measles CPE	NFkB transloc pot	FAK inh	IL1B cytotox	HIV Rev-RRE inh
CC(C)(Nc1ccccc1)C(=O)c1ccccc1	/	32*	/	/	/	/
COc1ccc(N2C(=O)C3CCCN3C2c2ccccc2F)cc1 (stereo not given)	-51	3	51*	0	0	0
Cc1cc(C)n(-c2nc3ccccc3nc2Nc2ccc3c(c2)OCO3)n1	/	42*	/	/	/	/
Cc1cc(C)c2nc(SCC(=O)NCCC3=CCCCC3)cc(C)c2c1	/	19	/	/	/	/
Cc1cc2ccc(C)c(C)c2nc1SCC(=O)c1cccs1	6	32*	-6	2	5	17
CN(C)c1ccc(N=C/C=C2\N(C)c3ccccc3C2(C)C)cc1	1	1	-1	1	-10	-14
Cc1cc(C)cc(-n2cc[nH]c2=S)c1	/	7	/	/	/	/
COc1ccccc1OCCC(=O)OCC(=O)NC(C)c1ccccc1 (stereo not given)	/	9	/	/	/	/

Bioassay records (PubChem BioAssay)
